Test results from PubChem BioAssay.
A number with no mark means an inactive call. Inconclusive results are not listed. Activity calls are given as the source filed them.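 How the source made its calls, unless noted: active means viability at or below 27.92% in each of two runs, the all-compound median minus 4 SD; inconclusive means no clear call, values can overlap the other calls; inactive means the rest.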

Columns and labels:
[1] = OD615 S. cerevisiae growth inhibition, permissive medium, pilot counter-assay, permissive growth control for S. cerevisiae lifespan shortening project (AID 705;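 active means growth inhibition above 25% in both replicates, a cutoff set 3 SD above the mean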); conditions: OD615, 24 h, at 10 µM, stronger effect = higher value
Outline: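 System: Engineered DeaD yeast | Buffer or medium: SC raffinose/galactose permissive medium | Incubation: Cells pre-grown 4 h, then 24 h compound exposure, 30 °C humidified | Measured by: Absorbance (optical density) at 615 nm | Read-out: Reduction in yeast growth (OD615)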

[2] = Restrictive medium S. cerevisiae growth inhibition, OD615, pilot screen of yeast lifespan reduction project, restrictive growth control (AID 706;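 active means growth inhibition above a set limit, 3 SD over mean compound inhibition, in both replicates, cut at about 43% in these data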;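 further: modified DeaD lifespan yeast strain shifted to restrictive glucose medium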); conditions: OD615, 48 h, at 10 µM, stronger effect = higher value
Outline: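 Material: modified S. cerevisiae; Medium: glucose-based CSMM-D restrictive medium; Compound dosing: one concentration, 10 µM final, 0.25% DMSO; Incubation: 48 h compound exposure at 30 °C; Measured by: OD615.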

[3] = viability gain of MRP-1-high H69AR cells under doxorubicin, pilot screen, MRP-1 activator project, CellTiter-Glo, duplicate (AID 807;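 active means viability increase at or above a cutoff of the median across tested compounds plus 3 SD, cut at about 8.5% in these data, passing the limit was not always enough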;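 further: compound pretreatment 18-22 h then 72 h combined with doxorubicin; 0% = doxorubicin alone and 100% = vehicle without doxorubicin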); conditions: H69AR viability with doxorubicin, CellTiter-Glo luminescence; at 10 µM; stronger effect = higher value
[4] = growth suppression of beta-catenin knockout HCT116, pilot screen, human colon tumor cells (AID 823;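 active means cell viability at or below a set limit in both duplicate runs, the limit being the all-compound median minus 4 SD, cut at about 23% in these data, passing the limit was not always enough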;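 further: 0% = wells killed by 20 µM Hyamine and 100% = untreated DMSO cell wells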); conditions: CellTiter-Glo, 60 h, at 10 µM, stronger effect = lower value
[5] = growth suppression of PTEN-deleted HCT116, pilot screen, cell-based, HCT116 clonal line, CellTiter-Glo (AID 824); conditions: 60 h, at 10 µM, stronger effect = lower value;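 further: 0% = 20 µM Hyamine control and 100% = vehicle cell control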
[6] = inhibitors of the yeast RAM network, pilot screen, dse1pr::URA3 reporter, 5-FOA selection (AID 869;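 active means inhibition over a set limit, the all-compound mean plus 3 SD, in both replicate runs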;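 further: 0% = DMSO wells with no growth and 100% = 10 µM 1-NA-PP1 with full growth; RAM network block rescues cells from 5-FOA so hits raise OD615 growth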); conditions: S. cerevisiae dse1pr::URA3 5-FOA growth, OD615, 2 d; at 10 µM; stronger effect = higher value; strain carries analog-sensitive mutant Cbk1 kinase
[7] = RAM signaling pathway blockade in yeast – S. cerevisiae, Pdr1DBD-CYC8 efflux-inhibited sensitized strain, primary screen (AID 1298;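 active means RAM network inhibition above 8.4% in each of two replicates, 3 SD over the compound average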;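 further: 0% = DMSO untreated cells without growth and 100% = 10 µM 1-NA-PP1 full growth; higher means more yeast growth rescued from 5-FOA killing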); conditions: S. cerevisiae cbk1-as DSE1-URA3 strain, 5-FOA growth OD615, 2 d; at 50 µM; stronger effect = higher value

Compound: CCOC(=O)C1C(=O)Oc2ccc3ccccc3c2C1C1CCOC1=O (centres undefined)
- growth inhibition [1]: -5.13%
- growth inhibition [2]: -1.85%
- viability increase [3]: -2.53%
- viability [4]: 99.5%
- viability [5]: 97.6%
- inhibition [6]: 0.105%
- RAM network inhibition [7]: -1.08%

Compound: Cc1ccc(-c2cc3c(nn2)-c2ccccc2C3=O)cc1
- growth inhibition [1]: -17%
- growth inhibition [2]: -5.93%
- viability increase [3]: -6.54%
- viability [4]: 53.4%
- viability [5]: 49.6%
- inhibition [6]: 4.56%
- RAM network inhibition [7]: 7.67%

Compound: COc1ccc(C2CC(=O)C3=C(C2)NC(C)=C(C#N)C3c2ccc(N(C)C)cc2)cc1 (centres undefined)
- growth inhibition [1]: -6.35%
- growth inhibition [2]: 7.55%
- viability increase [3]: 0.06%
- viability [4]: 78.5%
- viability [5]: 75.8%
- inhibition [6]: 2.72%
- RAM network inhibition [7]: 5.79%

Compound: CC1CN(S(=O)(=O)c2ccc(C(=O)Nc3sc4c(c3C(N)=O)CCN(C)C4)cc2)CC(C)O1 (centres undefined)
- growth inhibition [1]: -6.76%
- growth inhibition [2]: -7.93%
- viability increase [3]: -0.69%
- viability [4]: 91.9%
- viability [5]: 97.7%
- inhibition [6]: 1.35%
- RAM network inhibition [7]: 5.2%

Compound: CC(=O)Nc1ccc(S(=O)(=O)N2CCN(c3nc(NC4CCCC4)c4ccccc4n3)CC2)cc1
- growth inhibition [1]: 0.72%
- growth inhibition [2]: -1.39%
- viability increase [3]: -8.11%
- viability [4]: 1.42% (active)
- viability [5]: 1.7% (active)
- inhibition [6]: 1.15%
- RAM network inhibition [7]: 3.62%

Compound: CC(C)c1nc2cc3ccccc3cc2[nH]1
- growth inhibition [1]: -5.02%
- growth inhibition [2]: -20.5%
- viability increase [3]: -3.6%
- viability [4]: 73.5%
- viability [5]: 81.8%
- inhibition [6]: 0.18%
- RAM network inhibition [7]: 7.45%

Compound: Cc1ccc2cc(CCNC(=O)C3CCCC3)c(=O)[nH]c2c1
- growth inhibition [1]: -7.07%
- growth inhibition [2]: -9.72%
- viability increase [3]: 1.09%
- viability [4]: 107%
- viability [5]: 98.2%
- inhibition [6]: 3.17%
- RAM network inhibition [7]: 4.58%

Compound: CC1(C)CC(=O)c2sc(NC(=O)CN3C(=O)CCC3=O)nc2C1
- growth inhibition [1]: -6.85%
- growth inhibition [2]: 0.48%
- viability increase [3]: -1.54%
- viability [4]: 103%
- viability [5]: 103%
- inhibition [6]: 0.685%
- RAM network inhibition [7]: 2.38%

Compound: Cc1cnc(C(=O)OCC(=O)Nc2cc(Cl)cc(Cl)c2)cn1
- growth inhibition [1]: -14.2%
- growth inhibition [2]: -9.38%
- viability increase [3]: -5.97%
- viability [4]: 96.7%
- viability [5]: 88.5%
- inhibition [6]: 1.13%
- RAM network inhibition [7]: 5.88%

Compound: CCN(CC)S(=O)(=O)c1ccc(-c2nnc3sc4cccc(C)c4n23)cc1
- growth inhibition [1]: -22.7%
- growth inhibition [2]: -11.5%
- viability increase [3]: -2.97%
- viability [4]: 73.4%
- viability [5]: 72.9%
- inhibition [6]: 2%
- RAM network inhibition [7]: 3.69%

Compound: CC(C)c1cc(N2CCN(C(=O)c3ccco3)CC2)n2c(nc3ccccc32)c1C#N
- growth inhibition [1]: -3.91%
- growth inhibition [2]: 0.12%
- viability increase [3]: -5.67%
- viability [4]: 94.1%
- viability [5]: 91.6%
- inhibition [6]: 2.04%
- RAM network inhibition [7]: 3.57%

Compound: O=c1cc(CSc2nnc(-c3ccccc3)o2)c2ccccc2[nH]1
- growth inhibition [1]: -4.87%
- growth inhibition [2]: -3.43%
- viability increase [3]: 0.91%
- viability [4]: 99.2%
- viability [5]: 102%
- inhibition [6]: 2.32%
- RAM network inhibition [7]: 6.08%
